# Source: PubChem BioAssay
# This excerpt belongs to a sample that is enriched for hits.
# INS promoter act – activators of insulin promoter-driven GFP, primary screen, imaging, TRM-6 cells, eGFP reporter, cell count; plate-scaled: unstimulated 0, stimulated control 100; activation, % at 2 µM; 130,000 tested, 0.81% active; AID 1296, 2008;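 active = activation at 2 µM above a set limit, confirmed on inspection of the cell images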;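 also: share of cells whose green reporter signal exceeds an intensity cutoff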
#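 Material: Human fetal islet-derived TRM-6 cells with tamoxifen-inducible insulin promoter–eGFP reporter | Medium: Low-glucose (5.5 mM) medium with tamoxifen | Probe or stimulus: Tamoxifen inducer, 0.75 µM, in seeding medium | Schedule: Tamoxifen pre-incubation 15 h overnight, then compound exposure 48 h at 37 °C | Detection: High-content imaging of fixed cells with Hoechst nuclear stain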
# Starred values were filed as active, the others as inactive; + = active, no number.
SMILES,INS promoter act
COc1ccc(S(=O)(=O)N2CCN(CC(=O)Nc3cccc(F)c3)CC2)cc1,-3.2
CC(NC(=O)Cc1c(F)cccc1Cl)C1CCCO1 (stereo not given),-3.3
c1cncc(Nc2nc(-c3ccncc3)cs2)c1,-4.3
Cn1cccc1C(=O)NC(=O)COC(=O)c1ccccc1Sc1ccccc1C#N,0.0
Cc1c(Cl)cccc1NC(=S)N(CCN(C)C)C(C)c1ccccn1 (stereo not given),0.0
O=C(O)CCC1=C2c3ccccc3CCN2C(=O)CC1,450.0*
CCOC(=O)C(=O)NC(C)CCc1ccccc1 (stereo not given),-6.7
Cc1[nH]n2c(=O)c3c(nc2c1-c1ccccc1)CCC3,-83.3
CC(=O)C(CC(=O)N1CCCc2ccccc21)C(=O)Nc1ccc(F)cc1 (stereo not given),0.0
Cc1ccc(C)n1NC(=O)c1cccc(Cl)c1,-4.3
O=C(CCCOc1ccc(Cl)cc1)NCC1CCCO1 (stereo not given),-2.9
COn1c(SCc2ccc(Cl)cc2)nc2ccccc2c1=O,77.1*
O=C(CCCOc1ccccc1)Nc1cccc([N+](=O)[O-])c1,-76.9
Cc1ccc(-c2c3c([nH]c(=S)c2C#N)CCCC3)o1,-72.7
COc1cccc(S(=O)(=O)Nc2cccc(C(=O)N3CCOCC3)c2)c1,465.7*
Cc1ccccc1-n1cnnc1SCC(=O)N1CCN(c2ccccc2)CC1,130.8
Cc1nc(Nc2c(Cl)cccc2Cl)sc1C(=O)Nc1ccccc1,158.8
Cc1cccc(-n2ncc3c(N4CCOCC4)ncnc32)c1,2.4
CCOC(=O)CC1C(=O)NCCN1S(=O)(=O)c1ccc(Cl)cc1 (stereo not given),6.7
Cc1nc(SCC(=O)Nn2c(-c3ccccc3)nc3ccccc3c2=O)n[nH]1,-2.9
CCC(=O)N1CCN(c2nc(-c3ccc(Cl)cc3)cs2)CC1,464.3*
O=C(COc1ccc(Cl)cc1)Nc1ccccc1C(=O)NCc1ccco1,437.5*
CCCSc1nnc(Cn2c(=O)sc3ccccc32)n1C,-25.0
O=C(O)CCn1nnc(-c2cccs2)n1,0.0
CCc1ccc(NC(=O)N(CCN2CCOCC2)Cc2ccc3c(c2)CCCN3CC)cc1,-8.3
SMILES,INS promoter act
CCn1c(CNC(=O)c2ccc(OC)c(OC)c2)nnc1SCC(=O)Nc1ccc(OC)cc1,0.0
COc1ccc(C(=O)O/N=C(\N)c2ccncc2)cc1OC,-7.1
O=C1c2ccccc2C(=O)N1CCC(=O)N1CCc2ccccc21,0.0
Cc1ccc(Sc2ncccc2COC(=O)Nc2c(C)cccc2C)cc1,110.3
O=C(COc1ccc(Cl)cc1Cl)NNC(=S)NCc1ccco1,166.7
COc1cc(NS(=O)(=O)c2cccc3nsnc23)cc(OC)c1,6.5
CC(=O)n1nc(-c2cccc(C)c2)nc1SCC(=O)Nc1ccccc1,4.2
CCOC(=O)C1CN(S(=O)(=O)c2ccc(C)cc2)CCN1S(=O)(=O)c1ccc(C)cc1 (stereo not given),386.7
Cc1cc(=O)n2nc(N3CCC(C(=O)N4CCN(C)CC4)CC3)sc2n1,7.7
COc1cccc(/C=N/Nc2snc(SC)c2C#N)c1O,0.0
CN(C)c1ccc(/C=C2\CCC/C(=C\c3ccccc3)C2=O)cc1,120.4
O=C(NNc1cccc(Cl)n1)c1ccc(Cl)cc1Cl,8.8
CCOC(=O)C1=C(CSc2nc(-c3ccccc3)ccc2C#N)OC(N)=C(C#N)C1c1ccc(OC)cc1 (stereo not given),83.7*
CC(C)CNC(=O)CO/N=C/c1ccccc1Cl,108.3
S=c1[nH]nc(-c2ccco2)n1Cc1ccccc1,407.1*
O=C(NCc1ccccc1Cl)C(=O)NCC(c1ccco1)N1CCOCC1 (stereo not given),-77.8
CCN(CC)S(=O)(=O)c1cccc(C(=O)Nc2sc3c(c2C(N)=O)CCCC3)c1,-5.4
Cc1cccc(NC(=O)c2cn(-c3ccccc3)nc2-c2ccccc2)c1,9.7
CCOC(=O)COn1c(=O)c(-c2ccc(OC)c(OC)c2)[n+]([O-])c2ccccc21,0.0
Cc1ccsc1C(=O)Nc1cccc(S(=O)(=O)N(C)C)c1,430.8*
O=C(O)CCC(=O)NNC(=O)CCC(=O)NCc1ccccc1,0.0
O=C(Nc1cccc2ccccc12)N1CCOCC1,2.7
CCOc1ccccc1CN1CCN(S(C)(=O)=O)CC1,0.0
CCOC(=O)C(C)On1c(SC(C)C(=O)OCC)nc2ccccc2c1=O (stereo not given),75.7*
CCN1CCc2c(OCC(=O)Nc3cccc(C)c3)cccc2C1=O,-8.3
SMILES,INS promoter act
COC(=O)Cc1ccc(NC(=O)c2cccs2)cc1,460.0*
Cc1ccc(NC(=O)N2CCCC2c2cccs2)cc1 (stereo not given),0.0
C/C(=N\NC(=O)Cc1cccn1C)c1cccs1,0.0
Cc1cccc(C)c1N(CC(O)Cn1c2ccccc2c2ccccc21)S(C)(=O)=O (stereo not given),89.3*
COC(=O)CCN(C(=O)c1ccc(C)c([N+](=O)[O-])c1)c1ccccn1,+
Cc1cc(C)cc(N(CC(=O)N2CCOCC2)S(=O)(=O)c2ccccc2)c1,72.0
Cc1cc(NCCN2CCCCC2)n2c(nc3ccccc32)c1C#N,5.3
COc1ccccc1OCCSc1nnc(C)n1-c1ccccc1,82.9*
COc1ccc(-c2nc3cc(NC(=O)c4ccc5c(c4)OCO5)ccc3o2)cc1,-9.1
Cc1cccc(NC(=O)N2CCC(n3nnc4cc(C)ccc43)CC2)c1,0.0
Cc1ccc(SC(C)C(=O)NCC(C)C)cc1 (stereo not given),518.8*
O=C(Cn1ccc([N+](=O)[O-])n1)c1ccccc1,0.0
Cc1ccc(CNC(=O)C2CCN(S(=O)(=O)c3c(C)noc3C)CC2)cc1,75.9*
COc1ccc(CN2C(=O)CS(=O)CC2=O)cc1OC,7.4
O=C(CSc1nc2ccccc2s1)Nc1nccs1,-2.8
CCCC(=O)NCCc1ccc(S(N)(=O)=O)cc1,3.4
O=C(Cc1ccc(Br)cc1)N1CCN(c2ccccc2)CC1,466.7*
Cc1cc(Cl)c(S(=O)(=O)N2CCCC2)cc1OCC(=O)NC1CCCCC1,-3.4
O=C(/C=C/c1cccc(F)c1)N1CCc2ccccc21,0.0
COc1ccc2oc(=O)c(NC(=O)C3CCCCC3)cc2c1,-9.1
O=C(CSC1=NCCS1)Nc1nc2c(s1)CCCC2,6.1
CC(C)Cc1ccc(C(C)C(=O)O)cc1 (stereo not given),4.5
COC(=O)c1ccncc1C(=O)Nc1ccc(F)cc1,-7.1
COC(=O)C(C(=O)NCC1CCCO1)C1CCCCCC1 (stereo not given),-7.7
Cc1cc(OCC(=O)N(C(C)C)C(C)C)cc(C)c1Br,123.5
